Measurements published in ChEMBL document CHEMBL4052644, “Synthesis of novel benzylidene analogues of betulinic acid as potent cytotoxic agents” (Eur J Med Chem, 2017).

How the values were obtained:
PC-3 [1] = experiment: Cytotoxicity against human PC3 cells assessed as reduction in cell viability after 48 hrs by SRB assay; format: functional, cell-based; settings: PC-3, 48 h
Method in brief: (§1)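 SRB assay. Compounds active at 10 µM in the primary screen were retested at 1, 2.5 and 5 µM, and IC50 was calculated from these concentrations. The normal breast epithelial line fR2 was tested alongside the cancer lines.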

PC-3 [2] = experiment: Growth inhibition of human PC3 cells at 10 uM after 48 hrs by SRB assay relative to control; format: functional; settings: PC-3, 48 h, read-out: GI
Method in brief: (§2)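 Primary SRB screen of every compound at a single concentration of 10 µM. Growth inhibition is expressed relative to control.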

MCF7 [3] = experiment: Growth inhibition of human MCF7 cells at 10 uM after 48 hrs by SRB assay relative to control; format: functional; settings: MCF7, 48 h, read-out: GI; method in brief: as §2
MIA PaCa-2 [4] = experiment: Cytotoxicity against human MIAPaCa2 cells assessed as reduction in cell viability after 48 hrs by SRB assay; format: functional, cell-based; settings: MIA PaCa-2, 48 h; method in brief: as §1
MIA PaCa-2 [5] = experiment: Growth inhibition of human MIAPaCa2 at 10 uM after 48 hrs by SRB assay relative to control; format: functional; settings: MIA PaCa-2, 48 h, read-out: GI; method in brief: as §2
[6] = Cytotoxicity against human FR2 cells assessed as reduction in cell viability after 48 hrs by SRB assay; format: cell-based; settings: FR2, 48 h; method in brief: as §1
A549 [7] = experiment: Cytotoxicity against human A549 cells assessed as reduction in cell viability after 48 hrs by SRB assay; format: functional, cell-based; settings: A549, 48 h; method in brief: as §1
[8] = Selectivity index, ratio of IC50 for human FR2 cells to IC50 for human MCF7 cells; format: functional
Method in brief: (§3)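 Selectivity index is the IC50 in normal breast epithelial fR2 cells divided by the IC50 in each cancer line. All IC50 values come from the SRB assay.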

[9] = Selectivity index, ratio of IC50 for human FR2 cells to IC50 for human HCT116 cells; format: functional; method in brief: as §3
[10] = Selectivity index, ratio of IC50 for human FR2 cells to IC50 for human A549 cells; format: functional; method in brief: as §3
MCF7 [11] = experiment: Cytotoxicity against human MCF7 cells assessed as reduction in cell viability after 48 hrs by SRB assay; format: functional, cell-based; settings: MCF7, 48 h; method in brief: as §1
A549 [12] = experiment: Growth inhibition of human A549 cells at 10 uM after 48 hrs by SRB assay relative to control; format: functional; settings: A549, 48 h, read-out: GI; method in brief: as §2
HCT-116 [13] = experiment: Cytotoxicity against human HCT116 cells assessed as reduction in cell viability after 48 hrs by SRB assay; format: functional, cell-based; settings: HCT-116, 48 h; method in brief: as §1
HCT-116 [14] = experiment: Growth inhibition of human HCT116 cells at 10 uM after 48 hrs by SRB assay relative to control; format: functional; settings: HCT-116, 48 h, read-out: GI; method in brief: as §2
[15] = Selectivity index, ratio of IC50 for human FR2 cells to IC50 for human PC3 cells; format: functional; method in brief: as §3

| Structure (SMILES) | IC50 (PC-3 [1]) [µM] | inhibition of growth at 10 µM (PC-3 [2]) [%] | inhibition of growth at 10 µM (MCF7 [3]) [%] | IC50 (MIA PaCa-2 [4]) [µM] | inhibition of growth at 10 µM (MIA PaCa-2 [5]) [%] | IC50 [6] [µM] | IC50 (A549 [7]) [µM] | Ratio IC50 [8] | Ratio IC50 [9] | Ratio IC50 [10] | IC50 (MCF7 [11]) [µM] | inhibition of growth at 10 µM (A549 [12]) [%] | IC50 (HCT-116 [13]) [µM] | inhibition of growth at 10 µM (HCT-116 [14]) [%] | Ratio IC50 [15] |
| --- | --- | --- | --- | --- | --- | --- | --- | --- | --- | --- | --- | --- | --- | --- | --- |
| C=C(C)[C@@H]1CC[C@]2(C(=O)O)CC[C@]3(C)[C@H](CC[C@@H]4[C@@]5(C)C/C(=C\c6cc(Br)ccc6OC)[C@H](O)C(C)(C)[C@@H]5CC[C@]43C)[C@@H]12 | > 10 | 7 | 67 | > 10 | 16 | 10.5 | 2.8 | 2.025 | 1.93 | 3.76 | 5.2 | 65 | 5.44 | 54 |  |
| C=C(C)[C@@H]1CC[C@]2(C(=O)O)CC[C@]3(C)[C@H](CC[C@@H]4[C@@]5(C)CC[C@H](O)C(C)(C)[C@@H]5CC[C@]43C)[C@@H]12 [BETULINIC ACID] | > 10 | 49 | 28 | > 10 | 26 | 30.1 | > 10 |  |  |  | > 10 | 40 | > 10 | 42 |  |
| C=C(C)[C@@H]1CC[C@]2(C(=O)O)CC[C@]3(C)[C@H](CC[C@@H]4[C@@]5(C)C/C(=C/C=C/c6ccccc6)[C@H](O)C(C)(C)[C@@H]5CC[C@]43C)[C@@H]12 |  | 30 | 49 |  | 49 |  |  |  |  |  |  | 26 |  | 40 |  |
| C=C(C)[C@@H]1CC[C@]2(C(=O)O)CC[C@]3(C)[C@H](CC[C@@H]4[C@@]5(C)C/C(=C\c6ccc(F)c(Br)c6)[C@H](O)C(C)(C)[C@@H]5CC[C@]43C)[C@@H]12 | > 10 | 31 | 72 | > 10 | 40 | 25.7 | 4.9 | 4.021 | 3.064 | 5.253 | 6.4 | 65 | 8.4 | 57 |  |
| C=C(C)[C@@H]1CC[C@]2(C(=O)O)CC[C@]3(C)[C@H](CC[C@@H]4[C@@]5(C)C/C(=C\c6ccc(Br)cc6)C(=O)C(C)(C)[C@@H]5CC[C@]43C)[C@@H]12 | 8.3 | 66 | 68 | > 10 | 27 | 10.5 | 1.71 | 1.481 | 2.39 | 6.15 | 7.1 | 72 | 4.4 | 61 | 1.267 |
| C=C(C)[C@@H]1CC[C@]2(C(=O)O)CC[C@]3(C)[C@H](CC[C@@H]4[C@@]5(C)C/C(=C\c6cccc(Br)c6)C(=O)C(C)(C)[C@@H]5CC[C@]43C)[C@@H]12 | 8.7 | 56 | 56 | > 10 | 35 | 16.9 | 3.04 | 3.25 | 3.44 | 5.55 | 5.2 | 71 | 4.9 | 57 | 1.94 |
| C=C(C)[C@@H]1CC[C@]2(C(=O)O)CC[C@]3(C)[C@H](CC[C@@H]4[C@@]5(C)C/C(=C/C=C/c6ccccc6)C(=O)C(C)(C)[C@@H]5CC[C@]43C)[C@@H]12 | 7.8 | 71 | 84 | > 10 | 48 | 13.1 | 3.4 | 1.825 | 2.265 | 3.864 | 7.2 | 93 | 5.8 | 66 | 1.684 |
| C=C(C)[C@@H]1CC[C@]2(C(=O)O)CC[C@]3(C)[C@H](CC[C@@H]4[C@@]5(C)C/C(=C\c6c(Cl)cccc6Cl)[C@H](O)C(C)(C)[C@@H]5CC[C@]43C)[C@@H]12 | > 10 | 38 | 56 | > 10 | 38 | 13.3 | > 10 |  |  |  | > 10 | 40 | > 10 | 40 |  |
| C=C(C)[C@@H]1CC[C@]2(C(=O)O)CC[C@]3(C)[C@H](CC[C@@H]4[C@@]5(C)C/C(=C\c6cccnc6)[C@H](O)C(C)(C)[C@@H]5CC[C@]43C)[C@@H]12 | > 10 | 26 | 72 | 5.8 | 63 | 12.4 | 3.4 | 3.18 | 2.46 | 3.65 | 3.9 | 71 | 5.04 | 65 |  |
| C=C(C)[C@@H]1CC[C@]2(C(=O)O)CC[C@]3(C)[C@H](CC[C@@H]4[C@@]5(C)C/C(=C\c6c(Cl)cccc6Cl)C(=O)C(C)(C)[C@@H]5CC[C@]43C)[C@@H]12 | > 10 | 25 | 54 | > 10 | 15 | 18.2 | 7.7 |  | <2.003 | 2.359 | 9.07 | 62 | > 10 | 33 |  |
| C=C(C)[C@@H]1CC[C@]2(C(=O)O)CC[C@]3(C)[C@H](CC[C@@H]4[C@@]5(C)C/C(=C\c6ccc(Br)o6)[C@H](O)C(C)(C)[C@@H]5CC[C@]43C)[C@@H]12 |  | 8 | 22 |  | 34 |  |  |  |  |  |  | 0 |  | 25 |  |
| C=C(C)[C@@H]1CC[C@]2(C(=O)O)CC[C@]3(C)[C@H](CC[C@@H]4[C@@]5(C)C/C(=C\c6cc(Br)ccc6OC)C(=O)C(C)(C)[C@@H]5CC[C@]43C)[C@@H]12 | 7.1 | 81 | 85 | > 10 | 28 | 13.1 | 1.7 | 2.09 | 2.802 | 7.705 | 6.3 | 88 | 4.7 | 92 | 1.854 |
| C=C(C)[C@@H]1CC[C@]2(C(=O)O)CC[C@]3(C)[C@H](CC[C@@H]4[C@@]5(C)CCC(=O)C(C)(C)[C@@H]5CC[C@]43C)[C@@H]12 [BETUNOLIC ACID] | > 10 | 43 | 43 | > 10 | 36 | 16.2 | 5.7 |  |  | 2.838 | > 10 | 62 | > 10 | 49 |  |
| C=C(C)[C@@H]1CC[C@]2(C(=O)O)CC[C@]3(C)[C@H](CC[C@@H]4[C@@]5(C)C/C(=C\c6ccsc6)[C@H](O)C(C)(C)[C@@H]5CC[C@]43C)[C@@H]12 | > 10 | 35 | 79 | > 10 | 70 | 11.1 | > 10 | 6.461 |  |  | 1.71 | 72 | > 10 | 62 |  |
| C=C(C)[C@@H]1CC[C@]2(C(=O)O)CC[C@]3(C)[C@H](CC[C@@H]4[C@@]5(C)C/C(=C\c6ccc(Br)cc6)[C@H](O)C(C)(C)[C@@H]5CC[C@]43C)[C@@H]12 | 8.2 | 48 | 64 | > 10 | 48 | 35.3 | 1.8 | 4.36 | 6.2 | 19.63 | 8.1 | 80 | 5.7 | 66 | 4.3 |
